Pemphigus Ab inh – inhibitors of pemphigus antibody binding to DSG3, primary screen, biochemical, bead-based, flow cytometry, scFv-GFP | Desmoglein-3 (Homo sapiens), P32926 | DSG3-coupled beads, scFv-anti-DSG3-GFP binding; hits give low values | binding (percent of control), % at 10 µM | 310,000 compounds, 0.48% hits | AID 588358, 2011;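 active = binding more than 3 SD below its plate's average and above zero; inconclusive = below that plate limit but binding exactly zero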;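 also: hits lower antibody fragment binding to DSG3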
NALP1 inh – NALP1 inflammasome inhibitors in reconstituted yeast, colorimetric, S. cerevisiae, triplicate retest; S. cerevisiae NALP1/ASC/caspase-1 growth, X-gal OD620, 72 h; inhibition, % at 10 µM; 280,000 compounds, 0.61% hits; in the data active = inhibition mostly above about 24%, no sharp cut-off; inactive = mostly below about 32%
NLRP3 yeast inh – NALP3 inflammasome inhibitors in reconstituted yeast, primary screen, luminescence, uHTS | inhibition, % at 10 µM | 330,000 compounds, 0.39% hits | Yeast reconstituted NLRP3/ASC/caspase-1, beta-gal luminescence, 24 h;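 active = inhibition of 50% or more; inactive = inhibition below 50%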;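 also: plate controls were induced DMSO wells for no effect and uninduced yeast grown without galactose for full effect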
Arr AP2 block – inhibitors of beta-arrestin/AP2 binding, primary screen, biochemical, GPCR trafficking, flow cytometry; 340,000 compounds, 0.31% hits; FITC-arrestin peptide / GST-AP2 beads; AP2 beta2 appendage carries R879A mutation; inhibition, % at 10 µM; beta-arrestin 1 C-terminal peptide binding to AP2 beta2-adaptin appendage (human);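 active = inhibition above a set limit, near 3 SD of compounds lacking own fluorescence, cut at about 54% in these data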;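 also: plate controls were DMSO wells for no effect and 5 µM unlabelled arrestin peptide for full effect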
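system = GST-tagged AP2 beta2-adaptin appendage (R879A) on 4 µm glutathione beads | reagent = FITC-labelled arrestin peptide probe, 50 nM final | schedule = compound with beads 12 min RT, then probe 1 h RT | signal = HyperCyt-sampled flow cytometry, FL1 channel, ex 488/em 535 nm | read-out = percent response from loss of bead-bound FITC fluorescence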
ALR H2O2 inh – inhibitors of human ALR sulfhydryl oxidase, primary screen, biochemical, H2O2 detection, HRP-luminol luminescence, single point; FAD-linked sulfhydryl oxidase ALR (Homo sapiens), P55789; purified ALR, DTT oxidation; inhibition, % (no concentration beside the values); 290,000 compounds, 3.8% hits; AID 485317, 2010;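 active = mean replicate inhibition above about 79%, with every replicate also reaching it, limit read from the data; inconclusive = only one of the two criteria met; inactive = mean below limit and not every replicate reaching it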
Target sequence (P55789 whole entry, looked up): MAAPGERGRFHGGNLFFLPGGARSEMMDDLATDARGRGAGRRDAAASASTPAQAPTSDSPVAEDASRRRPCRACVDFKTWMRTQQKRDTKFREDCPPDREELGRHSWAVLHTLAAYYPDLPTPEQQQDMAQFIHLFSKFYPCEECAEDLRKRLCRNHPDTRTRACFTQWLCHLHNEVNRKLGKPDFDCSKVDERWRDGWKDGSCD
PolyA inh – polyadenylation inhibitors in yeast reporter cells, primary screen, luminescence, S. cerevisiae | S. cerevisiae SKY197-pL101 polyadenylation reporter, beta-gal luminescence; efflux-impaired pdr1/pdr3 knockout yeast; score 100 = 6 SD above DMSO | activity score, % at 12 µM | 300,000 compounds, 0.02% hits;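 active = lowest replicate activity score at least 50, where 100 means six control SD above control mean; inconclusive = lowest score under 50 but half or more replicates reach 50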;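 also: yeast exposed to compound for 9 h at 30 °C; higher score means more reporter readthrough which indicates perturbed polyadenylation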
* marks the source's active call; other numbers are inactive results. Rows were chosen to be rich in hits. Some 4.6% of all compounds tested hit in one or more screens of this group.

What do the screens show for `CN(CC(=O)Nc1ccc(Cl)c(C(F)(F)F)c1)C(=O)Cc1ccsc1`?
Pemphigus Ab inh: 121; NLRP3 yeast inh: 24; Arr AP2 block: 6; ALR H2O2 inh: -12; PolyA inh: 1

Results for CCN(CC)c1ccc(/C=N/NC(=O)OC(C)(C)C)cc1 ?
Pemphigus Ab inh: 113; NALP1 inh: -10; NLRP3 yeast inh: 15; Arr AP2 block: 17; ALR H2O2 inh: 99*; PolyA inh: 0

Results for CC1(C)CC(=O)C(C(C2=C(O)CC(C)(C)CC2=O)c2ccc(Br)s2)C(=O)C1 (stereo not given) ?
Pemphigus Ab inh: 103; NALP1 inh: 24; NLRP3 yeast inh: 10; Arr AP2 block: -3; ALR H2O2 inh: 98*; PolyA inh: 7

How did Clc1ccccc1CSc1nnc(-c2ccccn2)n1Cc1ccco1 do in these assays?
Pemphigus Ab inh: 104; NALP1 inh: 4; NLRP3 yeast inh: -69; Arr AP2 block: -4; ALR H2O2 inh: 92*; PolyA inh: -22

How did Cc1ncc(CN2CCCC(C(=O)Nc3ccc(-c4cccc(F)c4)cc3)C2)n1C (stereo not given) do in these assays?
Pemphigus Ab inh: 106; NALP1 inh: 23; NLRP3 yeast inh: 13; Arr AP2 block: -1; ALR H2O2 inh: -5; PolyA inh: -10

How did COC(=O)/C=C1\SC(=Nc2ccc(Cl)c(Cl)c2)NC1=O do in these assays?
Pemphigus Ab inh: 93; NALP1 inh: -10; NLRP3 yeast inh: 13; Arr AP2 block: -12; ALR H2O2 inh: 7; PolyA inh: 7

How did O=C(NC(=S)NCc1ccccc1)c1cccs1 do in these assays?
Pemphigus Ab inh: 109; NALP1 inh: 13; NLRP3 yeast inh: 5; Arr AP2 block: 51; ALR H2O2 inh: 37; PolyA inh: -11

What do the screens show for `CSc1ncccc1C(=O)OCC(=O)N(C)Cc1ccc(C)cc1`?
Pemphigus Ab inh: 103

What do the screens show for `CCOC(=O)C(=NC(C)CC)NNc1ccc(Br)cc1` (stereo not given)?
Pemphigus Ab inh: 83; NALP1 inh: 32; NLRP3 yeast inh: 25; Arr AP2 block: 3; ALR H2O2 inh: 99*; PolyA inh: -53

What do the screens show for `C/C(=N\Nc1ccccc1)c1c(O)cc(C)oc1=O`?
Pemphigus Ab inh: 99; NALP1 inh: 23; NLRP3 yeast inh: 6; Arr AP2 block: 5; ALR H2O2 inh: 99*; PolyA inh: -5

What do the screens show for `O=C(Oc1ccc(/C=N/n2cnnc2)cc1)c1cccc([N+](=O)[O-])c1`?
Pemphigus Ab inh: 107; NALP1 inh: -12; NLRP3 yeast inh: 7; Arr AP2 block: 41; ALR H2O2 inh: -6; PolyA inh: -7

Results for Cc1ccc(NC(=O)CSc2nc3ccccc3nc2N2CCCC2)cc1 ?
Pemphigus Ab inh: 95; NALP1 inh: 12; NLRP3 yeast inh: 11; Arr AP2 block: 13; ALR H2O2 inh: -16; PolyA inh: 20

What do the screens show for `N#CCCN(C(=O)CSc1ccc2c(c1)OCCO2)c1ccccc1`?
Pemphigus Ab inh: inconclusive; NALP1 inh: -4; NLRP3 yeast inh: -1; Arr AP2 block: -2; ALR H2O2 inh: 89*; PolyA inh: 0

Results for Cc1ccccc1N=Nc1c(N)n[nH]c1N ?
Pemphigus Ab inh: 115; NALP1 inh: -1; NLRP3 yeast inh: 13; Arr AP2 block: 38; ALR H2O2 inh: 93*; PolyA inh: -7

How did CCn1c2ccccc2c2cc(NC(=O)CSc3nnc(-c4ccc(OC)c(OC)c4)n3N)ccc21 do in these assays?
Pemphigus Ab inh: 102; NALP1 inh: 1; NLRP3 yeast inh: -2; Arr AP2 block: 0; ALR H2O2 inh: 98*; PolyA inh: -7

Results for COc1cccc(CNC(=O)c2ccc(C3SCCS3)cc2)c1 ?
Pemphigus Ab inh: 93; NALP1 inh: 2; NLRP3 yeast inh: 30; Arr AP2 block: -7; ALR H2O2 inh: 91*; PolyA inh: 6

Results for O=C(CCc1ccccc1Cl)NC1CCCN(c2ccc(C(F)(F)F)cn2)C1 (stereo not given) ?
Pemphigus Ab inh: 82*; NALP1 inh: 12; NLRP3 yeast inh: 17; Arr AP2 block: -5; ALR H2O2 inh: 13; PolyA inh: -5

How did COc1ccc([C@H]2[C@H](C(=O)C(C)(C)C)N3N=Cc4ccccc4C3C23C(=O)OC(C)(C)OC3=O)cc1 (stereo not given in full) do in these assays?
Pemphigus Ab inh: 112; NALP1 inh: 27; NLRP3 yeast inh: 16; Arr AP2 block: 1; ALR H2O2 inh: 95*; PolyA inh: 5

What do the screens show for `COc1ccc(C(=O)OCC(=O)N2CCN(S(=O)(=O)c3ccc(C)cc3)CC2)cc1[N+](=O)[O-]`?
Pemphigus Ab inh: 95; Arr AP2 block: 2

What do the screens show for `C=CCOc1ccc(CNc2ccc3[nH]c(=O)[nH]c3c2)cc1`?
Pemphigus Ab inh: 98; NALP1 inh: 3; NLRP3 yeast inh: 11; Arr AP2 block: 10; ALR H2O2 inh: 99*; PolyA inh: 0

What do the screens show for `O=C(NC(Nc1nc2ccc([N+](=O)[O-])cc2s1)(C(F)(F)F)C(F)(F)F)c1cccnc1`?
Pemphigus Ab inh: 109; NALP1 inh: 23; NLRP3 yeast inh: 12; Arr AP2 block: 2; ALR H2O2 inh: -12; PolyA inh: 3

What do the screens show for `COc1ccc(NC(=S)NNC(=O)Cn2nc([N+](=O)[O-])cc2C)cc1`?
Pemphigus Ab inh: 98; NALP1 inh: 15; NLRP3 yeast inh: 14; Arr AP2 block: 28; ALR H2O2 inh: 81*; PolyA inh: -1

Results for C=CCn1c(N)c(C(=O)OCC)sc1=S ?
NALP1 inh: 0; NLRP3 yeast inh: -7; Arr AP2 block: -9; ALR H2O2 inh: 99*; PolyA inh: -16

What do the screens show for `CC(=O)NNC(=O)CSc1nnc(-c2ccccc2)c(-c2ccccc2)n1`?
Pemphigus Ab inh: 111; NALP1 inh: 12; NLRP3 yeast inh: 7; Arr AP2 block: -3; ALR H2O2 inh: 83*; PolyA inh: inconclusive

What do the screens show for `Cc1ccc(NC(=O)N2CCOCC2)cc1NC(=O)N1CCOCC1`?
Pemphigus Ab inh: 96

What do the screens show for `COc1cc(/C=C(/NC(=O)c2ccccc2)C(=O)Nc2ccccc2)c([N+](=O)[O-])cc1OC`?
Pemphigus Ab inh: 85; NALP1 inh: 7; NLRP3 yeast inh: 4; Arr AP2 block: -1; ALR H2O2 inh: -8; PolyA inh: 13

How did O=C(CSCc1ccc(Cl)cc1Cl)Nc1ccccc1C(=O)Nc1ccc(C(=O)O)cc1 do in these assays?
Pemphigus Ab inh: 91; NALP1 inh: 1; NLRP3 yeast inh: 9; Arr AP2 block: 13; ALR H2O2 inh: 97*; PolyA inh: 3

Results for O=C(CN1C(=O)NC2(CCc3ccccc32)C1=O)Nc1ccc(Cl)cc1F (stereo not given) ?
Pemphigus Ab inh: 103

Results for CCc1ccc(N2CC(C(=O)Nc3ccccc3N3CCCC3)CC2=O)cc1 (stereo not given) ?
Pemphigus Ab inh: 99

What do the screens show for `COc1ccccc1/C=C/C=N/NC(=O)c1ccccn1`?
Pemphigus Ab inh: 92; NALP1 inh: -10; NLRP3 yeast inh: 45; Arr AP2 block: -19; ALR H2O2 inh: -9; PolyA inh: -15
